The list is not random: actives were taken first. Their share in the collection is about 2.1%.
MEKK2 WT-MEK5 = raises or lowers MEK5 binding to wildtype human MEKK2 PB1 domain. bead flow cytometry, Alexa488-MEK5 binding to MEKK2 WT; actives lie on both sides. binding response (% of control), % at 10 µM. 1.1% of 290,000 active. AID 1531. Q9Y2U5; in the data active = binding response below about 67% or above about 130%
MEKK2 mut-MEK5 = signal of MEK5 binding to mutant human MEKK2 PB1 domain; bead flow cytometry, Alexa488-MEK5 binding to MEKK2 mutant; percent response, % at 10 µM; 0.35% of 290,000 active; in the data active = percent response above about 24%, passing the limit was not always enough
GSK3 alpha inh = human GSK-3 alpha kinase inhibition. inhibition, % at 10 µM. P49840. 0.1% of 320,000 active. ADP-Glo luminescence, 60 min;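 active = more than half of replicates show inhibition above 20%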;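 also: GST-tagged GSK-3 alpha with peptide substrate and 25 µM ATP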
STK33 inh = blocks human STK33 kinase activity; inhibition, % at 10 µM; Q9BYT3; purified STK33, MBP phosphorylation, ADP-Glo luminescence; 0.073% of 320,000 active;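 active = inhibition at or above 25%, using the most active replicate where run in duplicate; inactive = inhibition below 25%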
GSK3beta inhib = inhibitors of human GSK3beta kinase; P49841; GST-GSK3beta kinase, ADP-Glo luminescence, 60 min; active compounds read low; activity score (negative = inhibition), % at 10 µM; 0.038% of 300,000 active;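 active = more than half of replicate wells score below -50%, meaning over 50% inhibition versus plate controls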
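Test system: GST-fused GSK3beta enzyme, cell-free | Quantity: 1.6 ng GST-GSK3beta enzyme per well | Reagent: 25 µM ATP with peptide substrate | Schedule: 60 min enzyme reaction, room temperature | Signal: Luminescent ADP-Glo measurement of ADP formed | Read-out basis: Score relative to plate controls | Control set: DMSO and 20 µM GW8510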
MEKK3 PB1 HTS = modulators (inhibitors or enhancers) of MEK5 binding to human MEKK3 PB1 domain; bead-based flow cytometry, Alexa488-MEK5 binding to MEKK3; actives lie on both sides; 0 = blocked by unlabeled MEK5, 100 = vehicle; binding response (% of control), % at 10 µM; 1.4% of 290,000 active;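 active = binding response more than 3 SD above or below the average of its plate-row segment, actives on both sides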;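 also: Alexa488 bead fluorescence after subtracting the streptavidin-only scavenger bead signal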
Target sequence (Q99759 whole entry, looked up, the tested form may be a part): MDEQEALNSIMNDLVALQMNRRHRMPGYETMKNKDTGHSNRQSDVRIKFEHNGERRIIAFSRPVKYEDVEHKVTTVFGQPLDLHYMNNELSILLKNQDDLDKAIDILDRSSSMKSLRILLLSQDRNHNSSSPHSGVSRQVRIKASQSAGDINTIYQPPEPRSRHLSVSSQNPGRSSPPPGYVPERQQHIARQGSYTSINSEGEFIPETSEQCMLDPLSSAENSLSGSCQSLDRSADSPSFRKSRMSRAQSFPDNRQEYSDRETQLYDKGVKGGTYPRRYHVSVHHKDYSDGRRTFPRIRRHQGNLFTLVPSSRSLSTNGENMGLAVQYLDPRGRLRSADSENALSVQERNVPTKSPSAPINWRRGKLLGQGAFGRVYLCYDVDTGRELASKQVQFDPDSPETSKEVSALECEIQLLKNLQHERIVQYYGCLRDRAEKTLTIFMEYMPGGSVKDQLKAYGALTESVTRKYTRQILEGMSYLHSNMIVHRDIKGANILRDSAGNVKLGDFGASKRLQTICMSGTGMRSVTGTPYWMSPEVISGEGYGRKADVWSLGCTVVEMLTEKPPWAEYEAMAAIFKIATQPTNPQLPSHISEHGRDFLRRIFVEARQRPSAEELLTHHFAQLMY
MEKK2wt confirm = raises or lowers MEK5 binding to wildtype human MEKK2, retest; binding response (% of control), % at 10 µM; shares compounds with MEKK3 PB1 HTS; bead flow cytometry, Alexa488-MEK5 binding to MEKK2 WT; actives lie on both sides; 2.4% of 5,900 active; in the data active = binding response below about 16% or above about 210%; inactive = in between
MEKK2mut confirm = signal of MEK5 binding to mutant human MEKK2, retest. shares compounds with MEKK3 PB1 HTS. bead flow cytometry, Alexa488-MEK5 binding to MEKK2 mutant. percent response, % at 10 µM. 2% of 5,900 active. AID 1893; in the data active = percent response mostly above about 71%, no sharp cut-off; inactive = mostly below about 38%;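 also: higher means compound restores mutant binding toward wildtype level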
MEKK3-MEK5 inh = MEKK3-MEK5 PB1 inhibition, single concentration confirmation; shares compounds with MEKK3 PB1 HTS; bead flow cytometry, Alexa488-MEK5 binding to MEKK3; active compounds read low; binding response (% of control), % at 10 µM; 1.8% of 5,900 active;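 active = binding response below 72% of control, or above a set upper limit, though filed actives all read lower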;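 also: lower values mean stronger disruption of MEK5 binding to MEKK3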
Hits are given with their value; 0 = inactive; - = no result shown; [ ] = remark or other dose.

SMILES	MEKK2 WT-MEK5	MEKK2 mut-MEK5	GSK3 alpha inh	STK33 inh	GSK3beta inhib	MEKK3 PB1 HTS	MEKK2wt confirm	MEKK2mut confirm	MEKK3-MEK5 inh
CCOC(=O)C(NC(=O)c1ccccc1Cl)(Nc1ccc(C(F)(F)F)cc1)C(F)(F)F (stereo not given)	0	0	0	0	0	151.0	0	0	0
CCN(CC)CCNC(=O)CS(=O)Cc1nc(-c2ccc(Cl)cc2)oc1C (stereo not given)	0	0	0	0	0	49[inhibitor]	0	0	0
COC(=O)c1ccc(N=NN2CCCCC2)cc1	0	0	0	0	0	0	-	-	-
Nc1n[nH]c(-c2ccc(F)cc2)n1	0	0	0	0	0	0	-	-	-
COc1ccccc1CCNC(=O)CCn1c(=O)c2cccn2c2ccc(F)cc21	0	0	0	0	0	0	-	-	-
N#CCCn1cc(CNCc2ccccc2)c(-c2cccc([N+](=O)[O-])c2)n1	160	0	0	0	0	0	0	0	0
NS(=O)(=O)c1cccc(NC(=O)c2cccc(S(=O)(=O)N3CCCCCC3)c2)c1	-	-	0	0	-	-	-	-	-
Cc1onc(-c2ccccc2)c1CNC(=O)C1COc2ccccc2O1 (stereo not given)	0	0	0	0	0	0	-	-	-
O=C(NCCC1CCCCN1S(=O)(=O)c1ccccc1)C(=O)NCc1ccccn1 (stereo not given)	-	-	0	0	0	-	-	-	-
Cc1cc(C(F)F)nn1CC(=O)NCc1ccccc1F	0	0	0	0	0	141	0	0	0
CCCCCCCCCCCCCCCCn1cc[n+](CC(C)=O)c1	220.0	89.0	-	-	-	0	0	0	0
CCCCC(=O)OCC(=O)Nc1cccc(S(=O)(=O)NC2=NCCCCC2)c1	0	0	0	0	0	0	-	-	-
Cc1cc(C)n(-c2nc(NCCN(C)C)c3c4c(sc3n2)CCCC4)n1	147	0	0	0	0	0	0	0	0
C=CCn1c(C)c(/C=C/c2cc[n+](C)cc2)c2ccccc21	0	62	0	0	0	0	0	0	0
CCNC(=S)N(CCc1c(C)[nH]c2ccc(OC)cc12)Cc1cccnc1	0	0	0	0	0	0	-	-	-
O=C1CC(c2ccc3c(c2)OCCO3)Oc2ccccc21 (stereo not given)	0	0	0	0	0	0	-	-	-
CCCCCC(=O)Cc1cc(O)cc2c1C(=O)Oc1cc(O)c(C(=O)O)c(CCCCC)c1O2	0	0	0	0	0	0	-	-	-
CCCC(=O)OC1CC(C)N(C(=O)c2ccccc2)c2ccc(C)cc21 (stereo not given)	21.0[inhibitor]	0	0	0	0	12.0[inhibitor]	0	0	0
CC(=O)OC1CC(C)N(C(=O)c2ccccc2)c2ccc(C)cc21 (stereo not given)	0	0	0	0	0	0	-	-	-
CC(=O)CSc1nnc2c3ccccc3nc(C(C)(C)C)n12	63[inhibitor]	0	0	0	0	73[inhibitor]	0	0	0
Cc1cccc(CN2CCC(C(=O)Nc3cccc(-c4cccc(F)c4)c3)CC2)n1	0	0	0	0	0	0	-	-	-
COCCN(CC(=O)NCc1ccc(F)cc1)C(=O)CCC(=O)Nc1ccccn1	0	0	0	0	0	81[inhibitor]	0	0	0
COc1cc(C(C(=O)NC2CCCC2)N(C(=O)c2snc(C(N)=O)c2N)C2CCCC2)cc(OC)c1OC (stereo not given)	0	0	0	0	0	0	-	-	-
CCSc1nnc(-c2sc3nnc(-c4ccccc4)c(-c4ccccc4)c3c2N)o1	70[inhibitor]	0	0	0	0	0	0	0	0
COc1ccccc1NC(=S)N1CCOCC1	0	0	0	0	0	73[inhibitor]	0	0	0
SMILES	MEKK2 WT-MEK5	MEKK2 mut-MEK5	GSK3 alpha inh	STK33 inh	GSK3beta inhib	MEKK3 PB1 HTS	MEKK2wt confirm	MEKK2mut confirm	MEKK3-MEK5 inh
O=CNCC(=O)NC1CCCCCC1	0	0	0	0	0	79[inhibitor]	0	0	0
O=C(O)c1ccc2[nH]c3c(c2c1)CSCC3	0	0	0	0	0	0	-	-	-
Cc1cc(C)nc(NC(=O)c2ccccc2O)n1	0	0	0	0	0	0	-	-	-
COc1ccccc1NC(=O)CN1CCN(CC(=O)Nc2ccc(OC)c(OC)c2)CC1	0	0	0	0	0	0	-	-	-
CC(C)C(C(=O)Nc1ccc(N2CCOCC2)cc1)N1C(=O)c2ccccc2C1=O (stereo not given)	-2.0[inhibitor]	0	0	0	0	2.0[inhibitor]	0	0	0
O=C(COC(=O)CCc1c[nH]c2ccccc12)NCc1ccc(Cl)cc1	2.0[inhibitor]	0	0	0	0	2.0[inhibitor]	0	0	0
O=C(C[C@@H]1C/C=C\C[C@H](Cc2ccc(F)cc2)C(=O)OC[C@H]2CCCN2C1=O)N[C@H](CO)Cc1ccccc1	-	-	0	0	-	-	-	-	-
Cc1cccc(C(=O)NNC(=O)C2CCN(C(=O)OC(C)(C)C)CC2)c1	0	0	0	0	0	0	-	-	-
Cc1ccccc1C(=O)OCc1nnc(-c2ccc(Cl)cc2)o1	0	0	0	0	0	146	0	0	0
S=c1[nH]nc(-c2cccnc2)n1-c1ccccc1	0	0	0	0	0	80.0[inhibitor]	0	0	0
CSc1cccc(CN2CCN(Cc3ccccc3)C(CCO)C2)c1 (stereo not given)	0	0	0	0	0	48.0[inhibitor]	0	0	0
CCN(CC)c1ccc(/C=C2\CCC(/C=C(\C#N)C(=O)Nc3ccccc3F)=C2N2CCOCC2)cc1	-	-	-	-	0	-	-	-	-
Cc1ccccc1N=Nc1c(O)[nH]c2ccccc12	-	-	0	0	0	-	-	-	-
O=C(COc1ccc([N+](=O)[O-])cc1)Nc1cccc2nsnc12	0	0	0	0	0	0	-	-	-
COc1ccc(N2C(=O)/C(=C/c3cccs3)NC2=S)cc1	0	0	0	0	0	141	0	0	0
COc1ccc(NC(=O)C(NC(=O)CC2NC(=O)NC2=O)c2ccccc2)cc1 (stereo not given)	0	0	0	0	0	155	0	0	0
CC(CCc1ccc(O)cc1)NCCC(c1ccccc1)c1ccccc1 (stereo not given)	144	0	0	0	0	0	0	0	0
O=S(=O)(NCc1ccccc1)c1ccc(Br)c2nsnc12	0	0	0	0	0	0	-	-	-
NC(=O)CSc1nc2cc([N+](=O)[O-])ccc2n1-c1cccc(C(F)(F)F)c1	0	0	0	0	0	133	0	0	0
N#Cc1cccc(NC(=O)CC2CCCCC2)c1	-3.0[inhibitor]	0	0	0	0	0	0	0	0
